SMILES strings stand for the structures. In brackets after ≈: the same amount, converted by molar mass.

Data set [1] in a line: Kinetic solubility of the compound in pION buffer at pH 7.4 measured after 18 hrs. The class given is physicochemical. As to conditions: read-out: Kinetic_solubility.
The target of data set [2] is T1, Diacylglycerol O-acyltransferase 1 (Mus musculus) (UniProt Q9Z2A7).
T1 sequence (whole entry): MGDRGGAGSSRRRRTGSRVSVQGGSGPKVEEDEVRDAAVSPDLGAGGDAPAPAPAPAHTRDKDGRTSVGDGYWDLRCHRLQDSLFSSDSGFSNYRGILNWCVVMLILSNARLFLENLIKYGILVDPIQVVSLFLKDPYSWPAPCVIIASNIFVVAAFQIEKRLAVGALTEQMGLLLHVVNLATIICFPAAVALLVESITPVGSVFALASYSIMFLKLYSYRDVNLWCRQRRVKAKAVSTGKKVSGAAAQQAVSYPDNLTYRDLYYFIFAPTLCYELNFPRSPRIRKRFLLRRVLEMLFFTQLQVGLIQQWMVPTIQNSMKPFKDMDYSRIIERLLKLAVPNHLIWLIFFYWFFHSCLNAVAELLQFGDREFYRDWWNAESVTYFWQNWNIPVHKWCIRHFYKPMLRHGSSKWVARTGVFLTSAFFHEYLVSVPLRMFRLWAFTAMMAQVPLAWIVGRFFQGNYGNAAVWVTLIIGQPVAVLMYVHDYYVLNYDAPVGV
Put plainly: Inhibition of DGAT1 in mouse C2C12 cells at 300 nM using [14C] oleic acid as substrate measured after 20 mins by phosphorimaging method relative to control. It counts as cell-based.

The nature of data set [3]: Oral bioavailability in Sprague-Dawley rat at 2 mg/kg. The class given is ADME, organism-based. The settings on record: in vivo. In short, it runs like this:
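Male animals, n = 3 per species: C57BL/6J mouse at 2.2 mg/kg IV and 2.7 mg/kg PO; Sprague–Dawley rat at 1 mg/kg IV and 2 mg/kg PO; Beagle dog at 1.8 mg/kg IV and 5.3 mg/kg PO. Plasma clearance, Vss, IV half-life and oral %F were derived from the plasma profiles.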

With `CC1(CC(=O)O)CCc2cc(-c3ccc(NC(=O)Nc4cccc(Cl)c4)cc3)ccc2C1=O` (configuration not stated), the solubility kinetic at 18 h in data set [1] stood at 75 µg/mL (≈ 162 µM).
The same measure, in the same setting: under `CC1(CC(=O)O)CCc2cc(-c3ccc(NC(=O)Nc4cccc(C(F)(F)F)c4)cc3)ccc2C1=O` (configuration not stated) stands 72 µg/mL (≈ 145 µM).
Turning to `CCC1(CC(=O)O)CCc2cc(-c3ccc(NC(=O)Nc4cccc(C(F)(F)F)c4)cc3)ccc2C1=O` (racemic), the solubility kinetic at 18 h in data set [1] is 39 µg/mL (≈ 76.4 µM). In data set [2], this molecule gave an inhibition of 62%.
As for `CC[C@@]1(CC(=O)O)CCc2cc(-c3ccc(NC(=O)Nc4ccc(Cl)cc4)cc3)ccc2C1=O`, the solubility kinetic at 18 h in data set [1] came out at 5 µg/mL (≈ 10.5 µM). Moreover, in data set [2], the inhibition came to 83%.
As to `COc1cccc(NC(=O)Nc2ccc(-c3ccc4c(c3)CCC(C)(CC(=O)O)C4=O)cc2)c1` (configuration not stated), the solubility kinetic at 18 h in data set [1] came to 40 µg/mL (≈ 87.2 µM).
On the same count and under the same terms, for `CCC1(CC(=O)O)CCc2cc(-c3ccc(NC(=O)Nc4cccc(OC)c4)cc3)ccc2C1=O` (configuration not stated) the value was 6 µg/mL (≈ 12.7 µM); for `CCC1(CC(=O)O)CCc2cc(-c3ccc(NC(=O)Nc4cccc(C)c4)cc3)ccc2C1=O` (configuration not stated), 6 µg/mL (≈ 13.1 µM).
As for `O=C(O)C[C@]1(CC(F)(F)F)CCc2cc(-c3cnc(NC(=O)Nc4cccc(C(F)(F)F)c4)cn3)ccc2C1=O`, the solubility kinetic at 18 h in data set [1] is 56 µg/mL (≈ 98.9 µM). This molecule also registered a bioavailability in data set [3] of 25%.
With `CCC1(CC(=O)O)CCc2cc(-c3ccc(NC(=O)Nc4cccc(F)c4)cc3)ccc2C1=O` (configuration not stated), the solubility kinetic at 18 h in data set [1] worked out at 38 µg/mL (≈ 82.5 µM).
As to `Cc1cccc(NC(=O)Nc2ccc(-c3ccc4c(c3)CCC(C)(CC(=O)O)C4=O)cc2)c1` (configuration not stated), the solubility kinetic at 18 h in data set [1] came to 103 µg/mL (≈ 233 µM).
Same read-out and setting: for `CCC1(CC(=O)O)CCc2cc(-c3ccc(NC(=O)Nc4ccc(C)cc4)cc3)ccc2C1=O` (configuration not stated) the value was 36 µg/mL (≈ 78.9 µM).
Same read-out and setting: for `O=C(O)CC1CCc2cc(-c3ccc(NC(=O)Nc4ccccc4)cc3)ccc2C1=O` (configuration not stated) the value was 58 µg/mL (≈ 140 µM); for `O=C(O)CC1(CC(F)(F)F)CCc2cc(-c3ccc(NC(=O)Nc4ccccc4)cc3)ccc2C1=O` (configuration not stated), 30 µg/mL (≈ 60.4 µM); for `CC1(CC(=O)O)CCc2cc(-c3ccc(NC(=O)Nc4cccc(F)c4)cc3)ccc2C1=O` (configuration not stated), 13 µg/mL (≈ 29.1 µM).
On the same count and under the same terms, under `CCC1(CC(=O)O)CCc2cc(-c3ccc(NC(=O)Nc4ccccc4)cc3)ccc2C1=O` (configuration not stated) stands 34 µg/mL (≈ 76.8 µM); under `CCC1(CC(=O)O)CCc2cc(-c3ccc(NC(=O)Nc4ccc(C(F)(F)F)cc4)cc3)ccc2C1=O` (configuration not stated), 46 µg/mL (≈ 90.1 µM).
As for `CCC1(CC(=O)O)CCc2cc(-c3ccc(NC(=O)Nc4cccc(Cl)c4)cc3)ccc2C1=O` (configuration not stated), the solubility kinetic at 18 h in data set [1] came to 101 µg/mL (≈ 212 µM).
On to `CC[C@@]1(CC(=O)O)CCc2cc(-c3ccc(NC(=O)Nc4cccc(C(F)(F)F)c4)cc3Cl)ccc2C1=O`, for which the solubility kinetic at 18 h in data set [1] is 151 µg/mL (≈ 277 µM). In data set [3], this molecule gave a bioavailability of 23%.
Consider `CC[C@]1(CC(=O)O)CCc2cc(-c3ccc(NC(=O)Nc4ccc(Cl)cc4)cc3)ccc2C1=O`, for which the solubility kinetic at 18 h in data set [1] turned out to be 0.4 µg/mL (≈ 0.839 µM).
`CCC1(CC(=O)O)CCc2cc(-c3ccc(NC(=O)Nc4ccccc4C(F)(F)F)cc3)ccc2C1=O` (configuration not stated): the solubility kinetic at 18 h in data set [1] stood at 26 µg/mL (≈ 50.9 µM).
Take `CC[C@]1(CC(=O)O)CCc2cc(-c3ccc(NC(=O)Nc4cccc(C(F)(F)F)c4)cc3)ccc2C1=O`: the solubility kinetic at 18 h in data set [1] came out at 88 µg/mL (≈ 172 µM). In data set [2], this molecule had an inhibition of 27%.
In the case of `CC1(CC(=O)O)CCc2cc(-c3ccc(NC(=O)Nc4ccccc4)cc3)ccc2C1=O` (configuration not stated), in data set [1], the solubility kinetic at 18 h was found to be 54 µg/mL (≈ 126 µM).
As for `CC[C@@]1(CC(=O)O)CCc2cc(-c3ccc(NC(=O)Nc4ccc(F)c(F)c4)cc3Cl)ccc2C1=O`, in data set [1], the solubility kinetic at 18 h is 125 µg/mL (≈ 244 µM). For the same molecule, the bioavailability in data set [3] worked out at 51%.
`CCCC1(CC(=O)O)CCc2cc(-c3ccc(NC(=O)Nc4ccccc4)cc3)ccc2C1=O` (configuration not stated): the solubility kinetic at 18 h in data set [1] turned out to be 74 µg/mL (≈ 162 µM).
As to `CCC1(CC(=O)O)CCc2cc(-c3ccc(NC(=O)Nc4ccc(Cl)cc4)cc3)ccc2C1=O` (racemic), in data set [1], the solubility kinetic at 18 h came out at 100 µg/mL (≈ 210 µM). For the same molecule, the inhibition in data set [2] was 72%.

Broadly, the inhibition is how much of the control response was suppressed. A lower inhibition goes with little suppression. A word on the bioavailability: it is the share of a dose that reaches the circulation, judged against a reference dose that is usually intravenous.

The record behind these values is ChEMBL document CHEMBL4138301, “Discovery of Tetralones as Potent and Selective Inhibitors of Acyl-CoA:Diacylglycerol Acyltransferase 1” (ACS Med Chem Lett, 2018).
